Measured values pooled from the literature.
Compare with care: the assays were run in different laboratories. Values after ≈ are worked out from the molar mass of the structure shown.
Organism: Mycobacterium tuberculosis variant bovis BCG
Effect on: microbial growth

The MIC50 of C=CC(c1ccc(-c2ccc3c(c2)OCO3)cc1F)n1ccnc1 (stereo not drawn) is reported as > 30 µM (BCG).
The MIC of Fc1ccc(COc2cccc(CNCc3ccncc3)c2)cc1 is reported as > 62.5 µM (ATCC35734 BCG).
C=CC(c1ccc(-c2ccc3c(c2)OCO3)cc1)n1ccnc1 (stereo not drawn) gave an MIC50 of 20 µM (≈ 6.09 µg/mL) (BCG).
For CCCCCCn1c2c([n+](C3CCC4(CCCCC4)CC3)c1C)C(=O)c1ccccc1C2=O, the MIC50 was 0.08 µM (BCG; 5 days).
c1ccc(COc2ccc(CNCc3ccncc3)cc2)cc1 has an MIC of > 62.5 µM (ATCC35734 BCG).
The MIC50 of C=CC(c1ccc(-c2ccc(OC)c(C)c2)cc1)n1ccnc1 (stereo not drawn) is reported as 17.3 µM (≈ 5.27 µg/mL) (BCG).
For COc1ccc(C=CC(=O)c2ccccc2)cc1OC, the MIC was 6.25 µg/mL (BCG; 7 days).
With c1ccc(COc2ccc(CNCc3cccnc3)cc2)cc1 the MIC was > 62.5 µM (ATCC35734 BCG).
The IC50 of Nc1cnc(C(=O)O)cn1 is reported as 800 µM (ATCC35734 BCG; 5 days).
COc1ccc(C=CC(=O)c2ccc(Br)cc2)cc1OC has an MIC of 12.5 µg/mL (BCG; 7 days).
For Clc1ccc(COC(Cn2ccnc2)c2ccc(Cl)cc2Cl)cc1 (stereo not drawn), the MIC50 was 12.7 µM (≈ 4.85 µg/mL) (BCG).
For COc1ccc(C(=O)C=Cc2ccc(OC)c(OC)c2)cc1, the MIC was 50 µg/mL (BCG; 7 days).
For Fc1ccc(COc2ccc(CNCc3ccccc3)cc2)cc1, the MIC was > 62.5 µM (ATCC35734 BCG).
C=CC(c1ccc(-c2ccc(O)c(Cl)c2)cc1)n1ccnc1 (stereo not drawn) gave an MIC50 of 49.9 µM (≈ 15.5 µg/mL) (BCG).
For COc1ccc(C=CC(=O)c2ccc(Cl)cc2)cc1OC, the MIC was 200 µg/mL (BCG; 7 days).
